Assay results: ChEMBL document CHEMBL4732030, “Aloe-emodin derived azoles as a new structural type of potential antibacterial agents: design, synthesis, and evaluation of the action on membrane, DNA, and MRSA DNA isomerase” (RSC Med Chem, 2021)
Values after ≈ are worked out from the molar mass of the structure shown.

How the values were obtained:
Assay type in all cases: functional
Staphylococcus aureus [1] = assay: Antibacterial activity against methicillin resistant Staphylococcus aureus assessed as inhibition of bacterial growth after 24 hrs by microbroth dilution method
Procedure, shortened: (§1)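 Inoculum adjusted in sterile saline to 1×10^5 CFU. Compounds dissolved in DMSO as stock, then diluted in Mueller-Hinton broth as a two-fold series from 512 to 0.5 µg/mL (11 levels). Inoculated dilutions incubated at 37 °C for 24 h, and the MIC recorded.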

Enterococcus faecalis = assay: Antibacterial activity against Enterococcus faecalis assessed as inhibition of bacterial growth after 24 hrs by microbroth dilution method
Procedure, shortened: (§2)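 Bacterial inoculum set to 1×10^5 CFU with sterile saline. Test agents and reference drugs, from DMSO stocks, diluted in Mueller-Hinton broth to 512, 256, 128, 64, 32, 16, 8, 4, 2, 1 and 0.5 µg/mL. Inoculated dilutions incubated 37 °C for 24 h.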

Staphylococcus aureus [2] = assay: Antibacterial activity against Staphylococcus aureus assessed as inhibition of bacterial growth after 24 hrs by microbroth dilution method; procedure, shortened: as §2
Staphylococcus aureus [3] = assay: Antibacterial activity against Staphylococcus aureus ATCC 25923 assessed as inhibition of bacterial growth after 24 hrs by microbroth dilution method; procedure, shortened: as §2
Staphylococcus aureus [4] = assay: Antibacterial activity against Staphylococcus aureus ATCC 29213 assessed as inhibition of bacterial growth after 24 hrs by microbroth dilution method; procedure, shortened: as §1
Klebsiella pneumoniae = assay: Antibacterial activity against Klebsiella pneumoniae assessed as inhibition of bacterial growth after 24 hrs by microbroth dilution method; procedure, shortened: as §2
Escherichia coli [5] = assay: Antibacterial activity against Escherichia coli assessed as inhibition of bacterial growth after 24 hrs by microbroth dilution method; procedure, shortened: as §2
Escherichia coli [6] = assay: Antibacterial activity against Escherichia coli ATCC 25922 assessed as inhibition of bacterial growth after 24 hrs by microbroth dilution method; procedure, shortened: as §2
Pseudomonas aeruginosa [7] = assay: Antibacterial activity against Pseudomonas aeruginosa assessed as inhibition of bacterial growth after 24 hrs by microbroth dilution method; procedure, shortened: as §2
Pseudomonas aeruginosa [8] = assay: Antibacterial activity against Pseudomonas aeruginosa ATCC 27853 assessed as inhibition of bacterial growth after 24 hrs by microbroth dilution method; procedure, shortened: as §2
Acinetobacter baumannii = assay: Antibacterial activity against Acinetobacter baumannii assessed as inhibition of bacterial growth after 24 hrs by microbroth dilution method; procedure, shortened: as §2
Staphylococcus aureus [9] = assay: Potency index, ratio of norfloxacin MIC to compound MIC for antibacterial activity against Staphylococcus aureus incubated for 24 hrs by microbroth dilution method

O=C1c2cccc(O)c2C(=O)c2c(O)cc(Cn3ccnc3[N+](=O)[O-])cc21
MIC (Staphylococcus aureus [1]): 32 µg/mL (≈ 87.6 µM) | MIC (Enterococcus faecalis): 32 µg/mL (≈ 87.6 µM) | MIC (Staphylococcus aureus [2]): 32 µg/mL (≈ 87.6 µM) | MIC (Staphylococcus aureus [3]): 32 µg/mL (≈ 87.6 µM) | MIC (Staphylococcus aureus [4]): 32 µg/mL (≈ 87.6 µM) | MIC (Klebsiella pneumoniae): 64 µg/mL (≈ 175 µM) | MIC (Escherichia coli [5]): 64 µg/mL (≈ 175 µM) | MIC (Escherichia coli [6]): 32 µg/mL (≈ 87.6 µM) | MIC (Pseudomonas aeruginosa [7]): 64 µg/mL (≈ 175 µM) | MIC (Pseudomonas aeruginosa [8]): 64 µg/mL (≈ 175 µM) | MIC (Acinetobacter baumannii): 64 µg/mL (≈ 175 µM)

O=C1c2cccc(O)c2C(=O)c2c(O)cc(Cn3cnc4ccccc43)cc21
MIC (Staphylococcus aureus [1]): 32 µg/mL (≈ 86.4 µM) | MIC (Enterococcus faecalis): 16 µg/mL (≈ 43.2 µM) | MIC (Staphylococcus aureus [2]): 32 µg/mL (≈ 86.4 µM) | MIC (Staphylococcus aureus [3]): 8 µg/mL (≈ 21.6 µM) | MIC (Staphylococcus aureus [4]): 32 µg/mL (≈ 86.4 µM) | MIC (Klebsiella pneumoniae): 64 µg/mL (≈ 173 µM) | MIC (Escherichia coli [5]): 32 µg/mL (≈ 86.4 µM) | MIC (Escherichia coli [6]): 16 µg/mL (≈ 43.2 µM) | MIC (Pseudomonas aeruginosa [7]): 64 µg/mL (≈ 173 µM) | MIC (Pseudomonas aeruginosa [8]): 32 µg/mL (≈ 86.4 µM) | MIC (Acinetobacter baumannii): 32 µg/mL (≈ 86.4 µM)

Cn1ccnc1SCc1cc(O)c2c(c1)C(=O)c1cccc(O)c1C2=O
MIC (Staphylococcus aureus [1]): 128 µg/mL (≈ 349 µM) | MIC (Enterococcus faecalis): 128 µg/mL (≈ 349 µM) | MIC (Staphylococcus aureus [2]): 128 µg/mL (≈ 349 µM) | MIC (Staphylococcus aureus [3]): 256 µg/mL (≈ 699 µM) | MIC (Staphylococcus aureus [4]): 128 µg/mL (≈ 349 µM) | MIC (Klebsiella pneumoniae): 128 µg/mL (≈ 349 µM) | MIC (Escherichia coli [5]): 128 µg/mL (≈ 349 µM) | MIC (Escherichia coli [6]): 128 µg/mL (≈ 349 µM) | MIC (Pseudomonas aeruginosa [7]): 128 µg/mL (≈ 349 µM) | MIC (Pseudomonas aeruginosa [8]): 64 µg/mL (≈ 175 µM) | MIC (Acinetobacter baumannii): 32 µg/mL (≈ 87.3 µM)

O=C1c2cccc(O)c2C(=O)c2c(O)cc(Cn3nnc4ccccc43)cc21
MIC (Staphylococcus aureus [1]): 32 µg/mL (≈ 86.2 µM) | MIC (Enterococcus faecalis): 32 µg/mL (≈ 86.2 µM) | MIC (Staphylococcus aureus [2]): 128 µg/mL (≈ 345 µM) | MIC (Staphylococcus aureus [3]): 256 µg/mL (≈ 689 µM) | MIC (Staphylococcus aureus [4]): 32 µg/mL (≈ 86.2 µM) | MIC (Klebsiella pneumoniae): 128 µg/mL (≈ 345 µM) | MIC (Escherichia coli [5]): 128 µg/mL (≈ 345 µM) | MIC (Escherichia coli [6]): 32 µg/mL (≈ 86.2 µM) | MIC (Pseudomonas aeruginosa [7]): 128 µg/mL (≈ 345 µM) | MIC (Pseudomonas aeruginosa [8]): 64 µg/mL (≈ 172 µM) | MIC (Acinetobacter baumannii): 16 µg/mL (≈ 43.1 µM)

O=C1c2cccc(O)c2C(=O)c2c(O)cc(Cn3cncn3)cc21
MIC (Staphylococcus aureus [1]): 32 µg/mL (≈ 99.6 µM) | MIC (Enterococcus faecalis): 128 µg/mL (≈ 398 µM) | MIC (Staphylococcus aureus [2]): 8 µg/mL (≈ 24.9 µM) | MIC (Staphylococcus aureus [3]): 16 µg/mL (≈ 49.8 µM) | MIC (Staphylococcus aureus [4]): 32 µg/mL (≈ 99.6 µM) | MIC (Klebsiella pneumoniae): 64 µg/mL (≈ 199 µM) | MIC (Escherichia coli [5]): 64 µg/mL (≈ 199 µM) | MIC (Escherichia coli [6]): 64 µg/mL (≈ 199 µM) | MIC (Pseudomonas aeruginosa [7]): 32 µg/mL (≈ 99.6 µM) | MIC (Pseudomonas aeruginosa [8]): 32 µg/mL (≈ 99.6 µM) | MIC (Acinetobacter baumannii): 32 µg/mL (≈ 99.6 µM)

O=C1c2cccc(O)c2C(=O)c2c(O)cc(CSc3nnc[nH]3)cc21
MIC (Staphylococcus aureus [1]): 64 µg/mL (≈ 181 µM) | MIC (Enterococcus faecalis): 128 µg/mL (≈ 362 µM) | MIC (Staphylococcus aureus [2]): 16 µg/mL (≈ 45.3 µM) | MIC (Staphylococcus aureus [3]): 16 µg/mL (≈ 45.3 µM) | MIC (Staphylococcus aureus [4]): 16 µg/mL (≈ 45.3 µM) | MIC (Klebsiella pneumoniae): 64 µg/mL (≈ 181 µM) | MIC (Escherichia coli [5]): 128 µg/mL (≈ 362 µM) | MIC (Escherichia coli [6]): 64 µg/mL (≈ 181 µM) | MIC (Pseudomonas aeruginosa [7]): 32 µg/mL (≈ 90.6 µM) | MIC (Pseudomonas aeruginosa [8]): 64 µg/mL (≈ 181 µM) | MIC (Acinetobacter baumannii): 64 µg/mL (≈ 181 µM)

O=C1c2cccc(O)c2C(=O)c2c(O)cc(Cn3cnc([N+](=O)[O-])c3)cc21
MIC (Staphylococcus aureus [1]): 64 µg/mL (≈ 175 µM) | MIC (Enterococcus faecalis): 128 µg/mL (≈ 350 µM) | MIC (Staphylococcus aureus [2]): 16 µg/mL (≈ 43.8 µM) | MIC (Staphylococcus aureus [3]): 16 µg/mL (≈ 43.8 µM) | MIC (Staphylococcus aureus [4]): 16 µg/mL (≈ 43.8 µM) | MIC (Klebsiella pneumoniae): 128 µg/mL (≈ 350 µM) | MIC (Escherichia coli [5]): 64 µg/mL (≈ 175 µM) | MIC (Escherichia coli [6]): 32 µg/mL (≈ 87.6 µM) | MIC (Pseudomonas aeruginosa [7]): 64 µg/mL (≈ 175 µM) | MIC (Pseudomonas aeruginosa [8]): 32 µg/mL (≈ 87.6 µM) | MIC (Acinetobacter baumannii): 32 µg/mL (≈ 87.6 µM)

Cc1ccc2c(c1)ncn2Cc1cc(O)c2c(c1)C(=O)c1cccc(O)c1C2=O
MIC (Staphylococcus aureus [1]): 64 µg/mL (≈ 166 µM) | MIC (Enterococcus faecalis): 32 µg/mL (≈ 83.2 µM) | MIC (Staphylococcus aureus [2]): 32 µg/mL (≈ 83.2 µM) | MIC (Staphylococcus aureus [3]): 32 µg/mL (≈ 83.2 µM) | MIC (Staphylococcus aureus [4]): 32 µg/mL (≈ 83.2 µM) | MIC (Klebsiella pneumoniae): 64 µg/mL (≈ 166 µM) | MIC (Escherichia coli [5]): 64 µg/mL (≈ 166 µM) | MIC (Escherichia coli [6]): 32 µg/mL (≈ 83.2 µM) | MIC (Pseudomonas aeruginosa [7]): 32 µg/mL (≈ 83.2 µM) | MIC (Pseudomonas aeruginosa [8]): 64 µg/mL (≈ 166 µM) | MIC (Acinetobacter baumannii): 64 µg/mL (≈ 166 µM)

Cn1nnnc1SCc1cc(O)c2c(c1)C(=O)c1cccc(O)c1C2=O
MIC (Staphylococcus aureus [1]): 32 µg/mL (≈ 86.9 µM) | MIC (Enterococcus faecalis): 128 µg/mL (≈ 347 µM) | MIC (Staphylococcus aureus [2]): 8 µg/mL (≈ 21.7 µM) | MIC (Staphylococcus aureus [3]): 16 µg/mL (≈ 43.4 µM) | MIC (Staphylococcus aureus [4]): 32 µg/mL (≈ 86.9 µM) | MIC (Klebsiella pneumoniae): 128 µg/mL (≈ 347 µM) | MIC (Escherichia coli [5]): 128 µg/mL (≈ 347 µM) | MIC (Escherichia coli [6]): 64 µg/mL (≈ 174 µM) | MIC (Pseudomonas aeruginosa [7]): 64 µg/mL (≈ 174 µM) | MIC (Pseudomonas aeruginosa [8]): 64 µg/mL (≈ 174 µM) | MIC (Acinetobacter baumannii): 64 µg/mL (≈ 174 µM) | Ratio (Staphylococcus aureus [9]): 2
